Results on one substance are retold here after ChEMBL document CHEMBL1129059, “Antitumor properties of some 2-[(dimethylamino)methyl]phenylgold(III) complexes” (J Med Chem, 1996).

Values joined by “and” are separate entries in the source; they are usually repeats but may differ in a detail not shown here. Equal entries are not always repeated.

In experiment [1] the test system is Mus musculus. Nature of the experiment: Compound was evaluated for antitumor activity (RTV) in PNX/109/TC carcinoma Xenograft, at a dosage 10 mg/kg on day 28. The class given is functional, organism-based. On the set-up: dose 10 mg/kg. The method in brief: (§1)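 PXN/109/TC (CH1) ovarian tumor fragments implanted subcutaneously in nude mice flanks; established palpable tumors, groups of 6 (controls 10). Dosed intraperitoneally as suspension in arachis oil on days 0, 7, 14, 21. Tumors measured days 0, 7, 14, 21, 28. RTV = 100(mean tumor volume at assessment)/(mean start volume).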

Experiment [2] concerns Mus musculus. Nature of the experiment: Compound was evaluated for antitumor activity (T/C) in HT1376 carcinoma Xenograft, at a dosage 12.5 mg/kg on day 7. Format: functional, organism-based. On the set-up: dose 12.5 mg/kg. The method in brief: (§2)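 Subcutaneous HT1376 xenografts in nude mice, 6 per treated group and 10 controls. Intraperitoneal dosing as suspensions in 0.5% carboxymethylcellulose/0.9% saline on days 0, 7, 14, 21; tumors measured weekly to day 28. T/C = RTV of treated group / RTV of untreated control group; significance by t-test at the 5% level.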

In experiment [3] the test system is Mus musculus. Nature of the experiment: Compound was evaluated for antitumor activity (T/C) in PNX/109/TC carcinoma Xenograft, at a dosage 20 mg/kg on day 14. The class given is functional, organism-based. On the set-up: dose 20 mg/kg. The method in brief: (§3)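 PNX/109/TC (CH1) ovarian tumor fragments implanted subcutaneously in the flanks of nude mice. Once tumors were palpable, mice were randomized into 6 per treated group and 10 controls. Dosing was ip in arachis oil on days 0, 7, 14 and 21, at the MTD and two 2-fold dilutions, with tumor dimensions taken on days 0, 7, 14, 21 and 28. T/C is treated RTV over control RTV, with RTV relative to start volume.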

Experiment [4] relates to Mus musculus. The experiment is described as follows: Compound was evaluated for antitumor activity (T/C) in PNX/109/TC carcinoma Xenograft, at a dosage 10 mg/kg on day 21. The class given is functional, organism-based. Also noted: dose 10 mg/kg. The method in brief:
as §3

Experiment [5] deals with Mus musculus. Nature of the experiment: Compound was evaluated for antitumor activity (RTV) in PNX/109/TC carcinoma Xenograft, at a dosage 5 mg/kg on day 28. On the set-up: dose 5 mg/kg. The class given is functional, organism-based. The method in brief: as §1
Experiment [6] relates to Mus musculus. The experiment is described as follows: Compound was evaluated for antitumor activity (RTV) in PNX/109/TC carcinoma Xenograft, at a dosage 10 mg/kg on day 14. The class given is functional, organism-based. On the set-up: dose 10 mg/kg. The method in brief: as §1
Experiment [7] deals with Mus musculus. The experiment is described as follows: Compound was evaluated for antitumor activity (T/C) in HT1376 carcinoma Xenograft, at a dosage 6.25 mg/kg on day 28. The class given is functional, organism-based. Also noted: dose 6.25 mg/kg. The method in brief: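 Nude mice carrying subcutaneous flank HT1376 fragments; treatment began once tumors were established and palpable, randomized into groups of 6 treated and 10 control mice. Dosing was ip as a suspension in 0.5% carboxymethylcellulose in 0.9% saline on days 0, 7, 14 and 21, at the MTD and two 2-fold dilutions. Tumors were measured on days 0-28. RTV = 100(mean volume at assessment)/(mean start volume); T/C = treated RTV/control RTV.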

For experiment [8], the system named is Mus musculus. Nature of the experiment: Compound was evaluated for antitumor activity (RTV) in PNX/109/TC carcinoma Xenograft, at a dosage 10 mg/kg on day 7. The class given is functional, organism-based. Also noted: dose 10 mg/kg. The method in brief: as §1
Experiment [9] relates to Mus musculus. Nature of the experiment: Compound was evaluated for antitumor activity (RTV) in HT1376 carcinoma Xenograft, at a dosage 6.25 mg/kg on day 28. Format: functional, organism-based. On the set-up: dose 6.25 mg/kg. The method in brief: (§4)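 HT1376 tumor fragments implanted subcutaneously in nude mice flanks; mice with established palpable tumors randomized into groups of 6 (controls 10). Compounds given intraperitoneally as suspensions in 0.5% carboxymethylcellulose in 0.9% saline, on days 0, 7, 14 and 21. Tumor dimensions on days 0, 7, 14, 21, 28. RTV = 100(mean tumor volume at assessment)/(mean start volume).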

Experiment [10] deals with Mus musculus. The experiment is described as follows: Compound was evaluated for antitumor activity (RTV) in HT1376 carcinoma Xenograft, at a dosage 12.5 mg/kg on day 7. Format: functional, organism-based. Also noted: dose 12.5 mg/kg. The method in brief: as §4
In experiment [11] the test system is Mus musculus. The experiment is described as follows: Compound was evaluated for antitumor activity (T/C) in HT1376 carcinoma Xenograft, at a dosage 12.5 mg/kg on day 14. Format: functional, organism-based. Also noted: dose 12.5 mg/kg. The method in brief: as §2
The subject of experiment [12] is Mus musculus. Nature of the experiment: Compound was evaluated for antitumor activity (RTV) in HT1376 carcinoma Xenograft, at a dosage 6.25 mg/kg on day 7. Format: functional, organism-based. Also noted: dose 6.25 mg/kg. The method in brief:
as §4

Experiment [13] in a line: Range is evaluated. (Highest IC50/Lowest IC50). The class given is functional.
Experiment [14] deals with Mus musculus. The experiment is described as follows: Compound was evaluated for antitumor activity (RTV) in HT1376 carcinoma Xenograft, at a dosage 12.5 mg/kg on day 14. On the set-up: dose 12.5 mg/kg. The class given is functional, organism-based. The method in brief:
as §4

Experiment [15] relates to Mus musculus. Nature of the experiment: Compound was evaluated for antitumor activity (RTV) in PNX/109/TC carcinoma Xenograft, at a dosage 5 mg/kg fon day 7. The class given is functional, organism-based. On the set-up: dose 5 mg/kg. The method in brief: as §1
Experiment [16] concerns Mus musculus. The experiment is described as follows: Compound was evaluated for antitumor activity (T/C) in PNX/109/TC carcinoma Xenograft, at a dosage 10 mg/kg on day 28. The class given is functional, organism-based. On the set-up: dose 10 mg/kg. The method in brief: as §3

Regarding “Acetato[2-(dimethylamino)methyl]phenyl-C,N]gold-(III)”, the RTV stood at 833 with Mus musculus [1]; 673 in the experiment on Mus musculus [5]; 316 in the experiment with Mus musculus [6]; 173 in the experiment on Mus musculus [8]; 1670 with Mus musculus [9]; 212 in the experiment on Mus musculus [10]. For the same substance, the RTV in the experiment with Mus musculus [12] is 379; in the experiment with Mus musculus [14], 498; in the experiment on Mus musculus [15], 160. The T/C in the experiment with Mus musculus [2] is 0.77; in the experiment on Mus musculus [3], 0.57; in the experiment on Mus musculus [4], 1.03; with Mus musculus [7] it was 1.16; in the experiment with Mus musculus [11] it was 0.98; in the experiment with Mus musculus [16], 1.34. Further, the Range in experiment [13] is 21.6 and 31.
